Reference: ChEMBL document CHEMBL1156597, “Structure-activity relationship of kahalalide F synthetic analogues” (J Med Chem, 2008)

Legend:
LoVo [1] = test: Cytotoxicity against human LoVo cells after 48 hrs by SRB assay; format: functional; settings: for CC50: read-out: LC50 (the source's name)
LoVo [2] = test: Cytotoxicity against human doxorubicin resistant LoVo cells after 48 hrs by SRB assay; format: functional; settings: for CC50: read-out: LC50 (the source's name)
Summary of the method: (§1)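 Cells grown in RPMI 1640 with 10% FBS and penicillin/streptomycin at 37 °C and 5% CO₂, trypsinized, then seeded at 5 × 10³/well. After 18 h drug-free attachment, samples in DMSO/EtOH/PBS (0.5:0.5:99) were added for 48 h continuous exposure. Cells were fixed with cold TCA (1 h, 4 °C) and stained with SRB (10 min). Tris-solubilized stain read at 490 nm. Triplicate wells, mean ± SD; GI₅₀ derived.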

SK-BR-3 = test: Cytotoxicity against human SKBR3 cells after 48 hrs by SRB assay; format: functional; settings: SK-BR-3, 48 h; for GI50: read-out: GI50; for CC50: read-out: LC50 (the source's name); summary of the method: as §1
DU-145 = test: Cytotoxicity against human DU145 cells after 48 hrs by SRB assay; format: functional, cell-based; settings: Homo sapiens, DU-145, 48 h; for GI50: read-out: GI50; for CC50: read-out: LC50 (the source's name); summary of the method: as §1
HT-29 = test: Cytotoxicity against human HT29 cells after 48 hrs by SRB assay; format: functional, cell-based; settings: Homo sapiens, HT-29, 48 h; for CC50: read-out: LC50 (the source's name); summary of the method: as §1
A549 = test: Cytotoxicity against human A549 cells after 48 hrs by SRB assay; format: functional, cell-based; settings: Homo sapiens, A549, 48 h; for GI50: read-out: GI50; summary of the method: as §1
SK-MEL-28 = test: Cytotoxicity against human SK-MEL-28 cells after 48 hrs by SRB assay; format: functional, cell-based; settings: Homo sapiens, SK-MEL-28, 48 h; for GI50: read-out: GI50; for CC50: read-out: LC50 (the source's name); summary of the method: as §1
[3] = Cytotoxicity against human IGROV-ET cells after 48 hrs by SRB assay; format: functional; settings: for CC50: read-out: LC50 (the source's name); summary of the method: as §1
HeLa = test: Cytotoxicity against human HeLa cells after 48 hrs by SRB assay; format: functional; settings: for CC50: read-out: LC50 (the source's name); summary of the method: as §1
[4] = Cytotoxicity against human HeLa-APL cells after 48 hrs by SRB assay; format: functional; summary of the method: as §1
K562 = test: Cytotoxicity against human K562 cells after 48 hrs by SRB assay; format: functional; settings: K562, 48 h; for CC50: read-out: LC50 (the source's name); summary of the method: as §1
LNCaP = test: Cytotoxicity against human LNcaP cells after 48 hrs by SRB assay; format: functional; settings: for CC50: read-out: LC50 (the source's name); summary of the method: as §1
PANC-1 = test: Cytotoxicity against human PANC1 cells after 48 hrs by SRB assay; format: functional; settings: PANC-1, 48 h; for CC50: read-out: LC50 (the source's name); summary of the method: as §1
[5] = Cytotoxicity against human IGROV cells after 48 hrs by SRB assay; format: functional; settings: for CC50: read-out: LC50 (the source's name); summary of the method: as §1

SMILES: C/C=C1\NC(=O)[C@H](Cc2ccccc2)NC(=O)[C@@H](C(C)C)NC(=O)[C@@H]([C@H](C)CC)NC(=O)[C@H](NC(=O)[C@H](NC(=O)[C@H](CCCCN)NC(=O)[C@H]2CCCN2C(=O)[C@H](NC(=O)[C@@H](NC(=O)[C@@H](NC(=O)[C@H](NC(=O)CCCC(C)C)C(C)C)[C@@H](C)O)C(C)C)C(C)C)[C@H](C)CC)[C@H](C)OC(=O)[C@H](C(C)C)NC1=O
- GI50 (LoVo [1]): 426 nM
- TGI (LoVo [1]): 379 nM
- CC50 (LoVo [1]): 337 nM
- GI50 (LoVo [2]): 301 nM
- TGI (LoVo [2]): 280 nM
- CC50 (LoVo [2]): 36.6 nM
- TGI (SK-BR-3): 366 nM
- GI50 (SK-BR-3): 385 nM
- CC50 (SK-BR-3): 351 nM
- TGI (DU-145): 2440 nM
- GI50 (DU-145): 1290 nM
- CC50 (DU-145): 3170 nM
- GI50 (HT-29): 521 nM
- TGI (HT-29): 422 nM
- CC50 (HT-29): 340 nM
- LC50 (A549): 1340 nM
- TGI (A549): 1390 nM
- GI50 (A549): 1440 nM
- TGI (SK-MEL-28): 1270 nM
- GI50 (SK-MEL-28): 1470 nM
- CC50 (SK-MEL-28): 1370 nM
- GI50 [3]: 619 nM
- GI50 ([3]; read-out: GI50): 645 nM
- CC50 [3]: 587 nM
- GI50 (HeLa): 910 nM
- TGI (HeLa): 776 nM
- CC50 (HeLa): 883 nM
- GI50 [4]: 512 nM
- LC50 (concentration giving 50% net cell kill) [4]: 757 nM
- TGI [4]: 664 nM
- GI50 (K562): 9350 nM
- TGI (K562): 14700 nM
- CC50 (K562): 4770 nM
- GI50 (LNCaP): 1330 nM
- TGI (LNCaP): 1150 nM
- CC50 (LNCaP): 985 nM
- GI50 (PANC-1): 5110 nM
- TGI (PANC-1): 4550 nM
- CC50 (PANC-1): 2210 nM
- GI50 [5]: 568 nM
- GI50 ([5]; read-out: GI50): 562 nM
- CC50 [5]: 5720 nM

SMILES: C/C=C1\NC(=O)[C@H](Cc2ccccc2)NC(=O)[C@@H](C(C)C)NC(=O)[C@@H]([C@H](C)CC)NC(=O)[C@H](NC(=O)[C@H](NC(=O)[C@H](CCCN)NC(=O)[C@H]2CCCN2C(=O)[C@H](NC(=O)[C@@H](NC(=O)[C@@H](NC(=O)[C@H](NC(=O)CCCC(C)C)C(C)C)[C@@H](C)O)C(C)C)C(C)C)[C@H](C)CC)COC(=O)[C@H](C(C)C)NC1=O
- GI50 (LoVo [1]): 457 nM
- TGI (LoVo [1]): 513 nM
- CC50 (LoVo [1]): 620 nM
- GI50 (LoVo [2]): 353 nM
- TGI (LoVo [2]): 367 nM
- CC50 (LoVo [2]): 384 nM
- CC50 (SK-BR-3): 610 nM
- TGI (DU-145): 5210 nM
- GI50 (DU-145): 5040 nM
- CC50 (DU-145): 5370 nM
- GI50 (HT-29): 983 nM
- TGI (HT-29): 1540 nM
- CC50 (HT-29): 1970 nM
- LC50 (A549): 1270 nM
- TGI (A549): 1350 nM
- GI50 (A549): 1440 nM
- TGI (SK-MEL-28): 1500 nM
- GI50 (SK-MEL-28): 1900 nM
- CC50 (SK-MEL-28): 1180 nM
- GI50 [3]: 753 nM
- GI50 ([3]; read-out: GI50): 620 nM
- CC50 [3]: 663 nM
- CC50 (HeLa): 1470 nM
- GI50 [4]: 1930 nM
- LC50 (concentration giving 50% net cell kill) [4]: 1320 nM
- TGI [4]: 1650 nM
- CC50 (K562): 4460 nM
- GI50 (LNCaP): 3370 nM
- TGI (LNCaP): 3360 nM
- CC50 (LNCaP): 2140 nM
- CC50 (PANC-1): 8970 nM
- TGI [5]: 25100 nM
- GI50 ([5]; read-out: GI50): 16700 nM
- CC50 [5]: 33800 nM

SMILES: CC[C@@H](C)[C@@H](NC(=O)[C@H](CCCN)NC(=O)[C@H]1CCCN1C(=O)[C@H](NC(=O)[C@@H](NC(=O)[C@@H](NC(=O)[C@H](NC(=O)CCCC(C)C)C(C)C)[C@@H](C)O)C(C)C)C(C)C)C(=O)N[C@H]1C(=O)N[C@H]([C@H](C)CC)C(=O)N[C@H](C(C)C)C(=O)N[C@@H](Cc2ccccc2)C(=O)NC(C)(C)C(=O)N[C@@H](C(C)C)C(=O)O[C@H]1C
- GI50 (LoVo [1]): 2320 nM
- TGI (LoVo [1]): 2310 nM
- CC50 (LoVo [1]): 2070 nM
- GI50 (LoVo [2]): 1590 nM
- TGI (LoVo [2]): 1500 nM
- CC50 (LoVo [2]): 456 nM
- TGI (SK-BR-3): 1980 nM
- GI50 (SK-BR-3): 2130 nM
- CC50 (SK-BR-3): 777 nM
- TGI (DU-145): 1390 nM
- GI50 (DU-145): 1640 nM
- CC50 (DU-145): 1170 nM
- GI50 (HT-29): 2350 nM
- TGI (HT-29): 2120 nM
- CC50 (HT-29): 743 nM
- LC50 (A549): 1430 nM
- TGI (SK-MEL-28): 3080 nM
- GI50 (SK-MEL-28): 2180 nM
- CC50 (SK-MEL-28): 1740 nM
- GI50 [3]: 668 nM
- GI50 ([3]; read-out: GI50): 1080 nM
- CC50 [3]: 423 nM
- CC50 (HeLa): 1090 nM
- GI50 [4]: 2790 nM
- LC50 (concentration giving 50% net cell kill) [4]: 1430 nM
- TGI [4]: 2800 nM
- CC50 (K562): 1930 nM
- CC50 (LNCaP): 1390 nM
- CC50 (PANC-1): 1770 nM
- GI50 [5]: 790 nM
- GI50 ([5]; read-out: GI50): 1790 nM
- CC50 [5]: 368 nM
